# Source: PubChem (several laboratories)
# JMJD2C inh: inhibitors of human GASC-1 (JMJD2C) demethylase; 330,000 tested, 0.069% active; inhibition, % at 2.35 µM; GST-JMJD2C(1-420) H3K9me3 demethylation, DELFIA europium; Q9H3R0;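 active = more than half of a compound's replicate wells show inhibition beyond 50%, single wells judged on their own value; inconclusive = some, but no more than half, of replicates pass 50% inhibition; inactive = no replicate passes 50% inhibition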;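 note: signal counts dimethyl H3K9 product captured on neutravidin plate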
# Target sequence (Q9H3R0 1-420 limits assumed): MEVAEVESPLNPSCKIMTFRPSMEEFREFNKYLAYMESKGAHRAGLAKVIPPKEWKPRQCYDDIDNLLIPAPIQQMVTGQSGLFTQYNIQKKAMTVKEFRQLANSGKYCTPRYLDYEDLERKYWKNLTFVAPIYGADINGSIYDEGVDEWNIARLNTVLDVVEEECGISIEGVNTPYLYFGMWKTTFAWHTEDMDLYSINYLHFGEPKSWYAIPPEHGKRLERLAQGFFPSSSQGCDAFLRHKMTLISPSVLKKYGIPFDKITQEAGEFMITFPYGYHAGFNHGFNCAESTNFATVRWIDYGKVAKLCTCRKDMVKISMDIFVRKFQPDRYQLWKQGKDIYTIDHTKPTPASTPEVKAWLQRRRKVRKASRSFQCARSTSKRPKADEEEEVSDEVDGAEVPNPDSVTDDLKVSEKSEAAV
# Mot1-301 SUMO: inhibitors of SUMOylation pathway: yeast Mot1-301 growth rescue. S. cerevisiae Mot1-301 growth rescue, ATP luminescence, 38.5C; percent above DMSO median, 100 means doubled. growth rescue, % at 18.8 µM. 320,000 tested, 1% active. AID 2716;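 active = every valid replicate shows activation above 250% relative to neutral control wells; inactive = the rest, any valid replicate at or below 250%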
# T cell HTS: T cell immune modulators affecting CD8 T cell-vesicle binding | AID 2052 | response (vesicle binding), % at 7 µM | 2C CD8+ T cell-vesicle binding, flow cytometry; active compounds read low | 330,000 tested, 0.068% active;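 active = response, share of CD8 T cells binding vesicles, and their 90th percentile fluorescence all below set limits, cut at about 80% in these data, passing the limit was not always enough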;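 note: values below 100% mean blocked vesicle binding to the CD8+ T cells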
#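 material = purified 2C TCR transgenic mouse naive CD8+ T cells | controls = Unloaded micro-vesicles (low), QL9 vesicles with 0.7% DMSO (high) | detection = cytometric PE anti-B7-1 and Alexa647 anti-CD8 signals after 1% paraformaldehyde fixation | incubation = binding step 1.5 h, 37 °C, antibody labelling 20 min, ice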
# HIF activator: HIF pathway transcriptional activation; U2OS HRE-luciferase reporter, luminescence; normalized: DMSO 0%, desferrioxamine 100%; activation, % at 7.5 µM (by protocol); 300,000 tested, 0.32% active; AID 1910;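 active = mean activation of at least 10% of the iron chelator positive control signal, with at least half of replicates also reaching 10%; inconclusive = mean and replicate majority disagree about reaching 10%; inactive = mean and most replicates under 10%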
# Yeast Mot1 SUMO: SUMO pathway inhibitors in yeast Mot1-301 growth; shares compounds with Mot1-301 SUMO; S. cerevisiae Mot1-301 galactose growth, ATP luminescence, 24 h; -100 = growth of slx-deleted rescue strain; growth activity, percent, % at 42 µM; 2,300 tested, under 10 active;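 active = Signal drops as the depositor expects, and the fitted half-maximal dose is no more than ten times the top valid tested dose; inconclusive = Poor fit, or a flat curve whose signal drops by 30% to 70%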;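 note: more negative values mean stronger growth rescue toward the control strain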
# Hits are given with their value; . = inactive; ? = inconclusive; / = not tested or not shown; + = active, no number. The list is not random: actives were taken first. Their share in the collection is about 1.4%.
SMILES,JMJD2C inh,Mot1-301 SUMO,T cell HTS,HIF activator,Yeast Mot1 SUMO
CCOc1ccc(N(CC(=O)Nc2ccc(C)c(C)c2)S(C)(=O)=O)cc1,.,.,.,.,/
N/C(=N\N=C\c1ccc(O)cc1)c1nonc1N,.,488.0,.,.,.
COc1cc(CO)c(Br)cc1OCC(N)=O,.,.,.,.,/
C/C(=N\NC(=O)Cc1csc(N2CCOCC2)n1)c1ccccc1,.,476,.,.,.
CCCCCC(=O)Nc1nnn(CCC)n1,.,+,.,.,.
CCCCNCC(=O)Nc1sc(C)c(C)c1C(=O)OCC,.,.,.,.,/
Cc1nnn(-c2nonc2N)c1C(=O)NNC(=O)c1ccc(Cl)c(Cl)c1,.,.,.,.,/
O=C(N/N=C/c1cccs1)c1cncc(Br)c1,.,470,.,.,.
O=c1cc(C(F)(F)F)c2sc(N3CCCCC3)nc2[nH]1,.,429,.,.,.
O=C(CSc1nc(C(F)(F)F)cc(=O)[nH]1)N1CCCCCC1,.,.,.,.,/
COc1ccc(COC(=O)c2ccc(Br)c(S(=O)(=O)N3CCOCC3)c2)cc1F,.,.,.,.,/
CCCCOC(=O)/C(=C/C=C/c1ccccc1)NC(=O)c1ccccc1,.,815,.,.,.
NC(=O)CSc1nnc(Cc2ccc3c(c2)OCO3)o1,.,.,.,.,/
COc1ccc(CNC(=O)CCS(=O)(=O)c2ccc3c(c2)oc(=O)n3C)cc1,.,.,.,.,/
O=c1[nH]c(N2CCOCC2)nc2ncn(Cc3ccccc3)c12,.,.,.,.,/
O=C1CN(C(=O)c2ccccc2F)C(c2ccccc2)c2cc(Cl)ccc2N1 (centres undefined),.,603,.,.,.
CN1C(=O)/C(=C/c2ccccc2OCc2cccc(F)c2)NC1=S,.,.,.,.,/
COCCN(Cc1nnc(-c2cccs2)o1)C(=O)CN1C(=O)NC2(CCCCC2)C1=O,.,.,.,/,/
N=c1c2c(n(Cc3ccc(Cl)c(Cl)c3)c3c1CCC3)CCCC2,.,+,.,.,.
Cc1ccccc1-c1cc(C(=O)NCc2cccc(Br)c2)nn1CC1CC(c2cccc([N+](=O)[O-])c2)=NO1 (centres undefined),/,.,.,/,/
CCc1ccccc1NC(=S)NN,.,.,.,.,/
O=C(COc1coc(CN2CCCc3ccccc32)cc1=O)Nc1ccccc1,.,.,.,.,/
CCN1C(=NCC(C)C)N[C@@H](c2cccc(C(F)(F)F)c2)C(C(=O)OC)=C1C,.,779,.,.,.
Cc1occc1-c1nnc(SCC(=O)N2CCN(c3ccccc3)CC2)n1C,.,495,.,.,.
COc1cc(C(=O)N2CCC3(CC2)NCCc2[nH]cnc23)cc(OC)c1OC,.,.,.,.,/
SMILES,JMJD2C inh,Mot1-301 SUMO,T cell HTS,HIF activator,Yeast Mot1 SUMO
CCCCC1=CC2=CC(=O)C(C)(OC(=O)CC)C(=O)C2=CN1CCc1ccc(Br)cc1 (centres undefined),.,525.9,.,.,.
CC(=O)Nc1ccc(-c2csc(NC(=O)C3CC(=O)N(c4ccc5c(c4)OCCO5)C3)n2)cc1 (centres undefined),.,508,.,.,.
CCCC(=O)NC(c1ccco1)c1cc(Cl)c2cccnc2c1O (centres undefined),.,.,.,.,/
Cc1ccc(NC(=S)N2CCC(NC(=O)c3ccc(F)cc3)CC2)cc1,.,.,.,.,/
COc1cccc(CNC(=O)c2ccc(C)c(S(=O)(=O)N3CCCCC3)c2)c1,.,.,.,.,/
CCN(CC)CCNC(=O)CCn1c(=S)[nH]c2cc3c(cc2c1=O)OCO3,.,+,.,.,.
O=C(CCCC(=O)N/N=C/c1ccccc1C(=O)O)N/N=C/c1ccccc1C(=O)O,.,419,.,.,.
CC(C)(C)c1ccc(C(=O)COC(=O)CN2C(=O)NC3(CCCC3)C2=O)cc1,.,522,.,.,.
O=C(COC(=O)/C=C/c1ccc(C(F)(F)F)cc1)NC1CCS(=O)(=O)C1 (centres undefined),.,.,.,.,/
CCN(C(=O)CCS(=O)(=O)c1ccc2c(c1)oc(=O)n2C)c1ccc(OC)cc1,.,378,.,.,.
COc1ccc(/C(C)=N/NC(=S)NCCc2ccccc2)c(O)c1,.,.,.,.,/
CCOc1ccccc1C(=O)N(Cc1cccs1)C1CCS(=O)(=O)C1 (centres undefined),.,+,.,.,.
CCOC(=O)NC1(Nc2ccc(C)cc2)Oc2ccccc2O1,.,445,.,.,.
Cc1ccccc1NC(=O)CN1C(=O)N/C(=C\c2ccccc2OCc2ccc(C(=O)O)cc2)C1=O,.,.,.,.,/
COc1cccc(NC(=O)c2ccc3nc(C)sc3c2)c1,.,.,.,.,/
CCOC(=O)c1c(NC(=O)C2CCCO2)sc(C)c1C (centres undefined),.,/,.,.,/
Cc1ccc(S(=O)(=O)NCc2ccc(C(=O)N3CCN(c4ccccn4)CC3)cc2)cc1,.,662,.,.,.
Cc1c(Cl)c([N+](=O)[O-])nn1CC(=O)N1CCCC1,.,.,.,.,/
O=C(O)COc1ccc(Br)cc1/C=N\Nc1ccccn1,.,425.2,.,.,.
CC(C)(CC(=O)O)CC(=O)NNc1ncccc1C#N,.,.,.,.,/
Cc1ccc(-c2nc(COC(=O)C3=NN(c4ccccc4)C(=O)CC3)cs2)cc1,.,.,.,/,/
Cc1ccc(S(=O)(=O)NNC(=O)CCC(=O)Nc2ccccc2Cl)cc1,.,.,.,/,/
CCN1C(=NCc2cccc(Cl)c2)N[C@@H](c2cccc(F)c2)C(C(=O)OC)=C1C,.,773,.,.,.
CC(C)(C)c1ccc(COC(=O)CN2C(=O)NC3(CCCC3)C2=O)cc1,.,.,.,.,/
CC(C)C(NC(=S)Nc1ccccc1)C(=O)O (centres undefined),.,955.9,.,.,.
Cc1c(C)c2c(c(C)c1O)CC[C@@](C)(CCC[C@H](C)CCC[C@H](C)CCCC(C)C)O2,.,.,.,.,/
CCCOC(=O)C1=C(C)NC2=C(C(=O)CCC2)C1c1cccs1 (centres undefined),.,451,.,.,.
O=C1c2ccc(-c3ccc4c(c3)C(=O)N(CCO)C4=O)cc2C(=O)N1CCO,.,.,.,.,/
CCCNCc1cc(OCC)c(OCC(N)=O)cc1Br,.,765.5,.,.,.
CCOC(=O)N/N=C(\c1ccccc1)C(O)c1ccccc1 (centres undefined),.,.,.,.,/
